In all, about 2,900 compounds went through this assay and about 1,300 (45%) were called active. So high a share suggests a set chosen from earlier hits. Only a sample is shown. Values without a mark were called inactive.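 Rule for the calls: active = mean inhibition over the triplicate runs exceeds the activity threshold set in the earlier primary screen (cut at about 20% in these data); inactive = the rest.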
What follows are compounds tested against Disintegrin and metalloproteinase domain-containing protein 10 (Homo sapiens) (UniProt O14672) (assay: ADAM10 inhibitors, counter-screen for ADAM17 exosite inhibitor project, biochemical, FRET, human ADAM10 (AID 743256;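 note: 0% = DMSO wells and 100% = marimastat wells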)). Conditions: recombinant ADAM10, EDANS/DABCYL FRET peptide cleavage, 3 h; at 6.95 µM; hits give high values.
Chain of Disintegrin and metalloproteinase domain-containing protein 10 (Homo sapiens) (O14672 214-748 limits assumed): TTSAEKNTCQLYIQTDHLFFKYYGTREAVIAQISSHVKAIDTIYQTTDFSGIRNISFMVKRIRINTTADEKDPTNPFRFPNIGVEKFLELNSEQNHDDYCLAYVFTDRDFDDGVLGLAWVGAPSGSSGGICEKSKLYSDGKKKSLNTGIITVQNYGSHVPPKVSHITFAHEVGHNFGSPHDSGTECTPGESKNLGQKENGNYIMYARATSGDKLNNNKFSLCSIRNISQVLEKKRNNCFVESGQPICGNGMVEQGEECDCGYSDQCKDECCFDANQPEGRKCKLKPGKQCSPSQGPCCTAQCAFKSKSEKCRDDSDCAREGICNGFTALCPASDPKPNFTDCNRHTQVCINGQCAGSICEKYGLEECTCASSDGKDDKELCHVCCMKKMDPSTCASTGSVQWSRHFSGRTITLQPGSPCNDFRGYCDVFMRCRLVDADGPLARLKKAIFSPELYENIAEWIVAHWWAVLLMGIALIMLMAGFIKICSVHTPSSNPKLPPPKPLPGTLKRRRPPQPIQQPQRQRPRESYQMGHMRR
Procedure, shortened: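 Test system: human ADAM10 metalloprotease enzyme in a cell-free biochemical assay. Reagent: DM2 FRET peptide substrate. Timing: 30 min preincubation and 3 h reaction at 25 °C. Read-out basis: percent inhibition scaled between DMSO and marimastat control wells. Control set: 1 µM marimastat (high) and DMSO (low). Detection: FRET fluorescence readout.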

| Compound | inhibition |
| --- | --- |
| CC(C)(C)OC(=O)CNC(=O)c1[nH]cnc1C(=O)N[C@@H](Cc1ccccc1)C(=O)OCc1ccccc1 | 42.9% (active) |
| COc1ccc(S(=O)(=O)N2CCCCC2)cc1Br | 10.7% |
| O=C(CC1SC(=Nc2ccccc2)N(Cc2ccccn2)C1=O)Nc1cccc(Cl)c1 (stereo not given) | 35% (active) |
| CCCCCC(=O)N1C[C@H](O)[C@@H](n2cc(COC(=O)c3ccccc3)nn2)C[C@@H]1c1ccc(C)cc1 | 22.1% (active) |
| O=C(COc1ccc(Cl)cc1)N1CCN(c2cccc(C(F)(F)F)c2)CC1 | 18.6% |
| CCc1cccc(NC(=O)COC(=O)C2CCN(c3ccc(C(F)(F)F)cn3)CC2)c1 | 25.6% (active) |
| O=C(NCc1ccccc1)C1=C[C@@H](c2ccc(C(F)(F)F)cc2)C[C@@H](OCc2ccc(CO)cc2)O1 | 44.5% (active) |
| COc1ccc(C(=O)Nc2ccc(C3(C#N)CCCC3)cc2)cc1OC | -1.52% |
| COc1ccc(S(=O)(=O)Nc2ccc(O)c(Sc3nc4ccccc4s3)c2)cc1 | 20.5% (active) |
| COc1cc(/C=N/n2c(C)n[nH]c2=S)ccc1OCc1ccccc1 | -1.14% |
| CC(C)Oc1cc(F)ccc1-c1cc(C(=O)Nc2cccc(Cl)c2)[nH]n1 | 25.8% (active) |
| CCOc1ccc(-n2c(SCC(=O)Nc3cc(C)c(NC(=O)c4ccccc4)cc3OC)nnc2-c2cccs2)cc1 | 8.96% |
| Cc1ccc(NC(=S)NNC(=O)CSc2nnc(SCc3ccccc3Cl)s2)cc1 | 37.1% (active) |
| C[C@@H]1CN([C@H](C)CO)C(=O)c2cc(-c3ccc(F)cc3)cnc2O[C@H]1CN(C)C(=O)c1ccc(F)cc1 | 12.7% |
| Cc1cc(NC(=O)CN2C(=O)NC(CC(C)C)C2=O)no1 (stereo not given) | 26.2% (active) |
| Clc1ccc(C(Cn2ccnc2)OCc2ccsc2Cl)c(Cl)c1 (stereo not given) | 22.7% (active) |
| COc1ccc(-c2ccc(CN3C(CC(C)C)C(=O)N(Cc4cn(CC5CCCCC5)nn4)CCS3(=O)=O)cc2)cc1 (stereo not given) | 26.9% (active) |
| O=C1[C@H]2[C@@H](c3ccc(C(F)(F)F)cc3)N[C@]3(CCCN(Cc4ccc(Br)cc4)C3=O)[C@H]2C(=O)N1Cc1ccccc1 | 32.2% (active) |
| CC(C)(C)OC(=O)N1CCC(NC(=O)c2[nH]cnc2C(=O)N[C@@H](Cc2ccccc2)C(=O)OCc2ccccc2)CC1 | 35.8% (active) |
| Cc1ccc(S(=O)(=O)NCCSc2ccccc2)cc1[N+](=O)[O-] | 6.91% |
| O=C(Nn1c(SCc2ccc([N+](=O)[O-])cc2)nc2ccccc2c1=O)c1ccc(F)cc1 | 30.6% (active) |
| C=C(C)COc1ccc(-c2n[nH]c(C)c2-c2ccccc2)c(O)c1 | 40.8% (active) |
| COc1cccc(NC(=O)C2C(c3ccccc3)C2(Cl)Cl)c1 (stereo not given) | 34.2% (active) |
| CS(=O)(=O)Nc1cccc(C2=NN(S(=O)(=O)c3ccccc3)C(c3cccs3)C2)c1 (stereo not given) | 11.9% |
| CC(=O)Nc1ccc(S(=O)(=O)N2CCN(CCCOc3cc(C)ccc3C)CC2)cc1 | 12.4% |
| COc1ccc(CC(=O)c2ccc(O)cc2O)cc1OC | 6.86% |
| CCOc1ccc(N2C(=O)CC(N(CCc3ccc(OC)c(OC)c3)C(=S)Nc3ccccc3)C2=O)cc1 (stereo not given) | 4.08% |

| Compound | inhibition |
| --- | --- |
| NNC(=O)C1CCCn2c1nc1sc3c(c1c2=O)CCCC3 (stereo not given) | -9.79% |
| O=C1NC(=O)C(c2ccc(Cl)cc2)N1 (stereo not given) | 6.62% |
| CC(C)C(=O)Nc1cccc(NC(=S)NC(=O)C(c2ccccc2)c2ccccc2)c1 | 31.3% (active) |
| Cc1ccc(OCCOCCOc2ccc(Br)cc2/C=N\NC(=O)c2ccncc2)cc1 | 13.6% |
| Cc1nnc(SCC(=O)Nn2cnnc2)s1 | -7.63% |
| O=C(CSc1nc(-c2ccccc2)cs1)Nc1cccc([N+](=O)[O-])c1 | 24.3% (active) |
| O=C(Nc1ccc(C(=O)NCc2ccccc2Cl)cc1)C1=CSCCO1 | 9.95% |
| O=C(CSc1nc(Nc2ccccc2)nc(N2CCOCC2)n1)Nc1cc(Cl)ccc1O | 33.4% (active) |
| O=C(Cc1ncc(C(F)(F)F)cc1Cl)Nc1cccc(Br)c1 | 6.87% |
| CCOc1ccccc1C1CC(c2cccc(NS(C)(=O)=O)c2)=NN1C(=O)c1ccccc1 (stereo not given) | -1.35% |
| CCOc1ccc(OCC)c(-c2c(=O)n(OCc3ccc(Cl)cc3)c3ccccc3[n+]2[O-])c1 | -2.21% |
| Cc1cc(C)cc(NS(=O)(=O)c2ccc(Oc3ncc(C(F)(F)F)cc3Cl)cc2)c1 | 39% (active) |
| COCCNC(=O)C(c1ccc(C)o1)N(Cc1ccccc1)C(=O)Cn1nnc2ccccc21 (stereo not given) | -7.67% |
| Cc1onc(C(=O)NN)c1-c1csc(COc2ccccc2)n1 | -5.47% |
| N/C(Cc1ccc([N+](=O)[O-])cc1)=N\OC(=O)COc1ccc2ccccc2c1 | 11.5% |
| Cc1ccc(-c2nnc(SCC(=O)Nc3ccc(Oc4ccccc4)cc3)n2Cc2ccco2)cc1 | 30.9% (active) |
| CCOc1ccccc1CNS(=O)(=O)c1cc(-c2cc(C)no2)ccc1C | 1.34% |
| FC(F)(F)Oc1ccccc1C(c1nnnn1C1CCCCC1)N1CCN(C/C=C/c2ccccc2)CC1 (stereo not given) | 17.1% |
| Cc1ccc(OCc2nnc(SC/C=C/c3ccccc3)n2Cc2ccco2)cc1 | 18.7% |
| CN(C(=O)c1cccc(NC(=O)Cc2cccc([N+](=O)[O-])c2)c1)C1CCCCC1 | 19.9% (active) |
| O=C(CN1CCN(c2nc(-c3ccccc3)cs2)CC1)NCc1ccc2c(c1)OCO2 | 24.1% (active) |
| Cc1ccc(-n2c(COc3ccccc3)nnc2SCC(=O)Nc2ccc3c(c2)OCCO3)cc1 | 25.8% (active) |
| C=CC[C@H](CC(=O)N(CCO)Cc1ccccc1)C(=O)N[C@@H](COC(=O)[C@@H](CC=C)Cc1ccc(F)cc1)Cc1ccccc1 | 25.1% (active) |
| COc1ccc(Cl)cc1NC(=O)COC(=O)C(CC(C)C)N1C(=O)C2CC=CCC2C1=O (stereo not given) | 17.9% |
| CN(C)S(=O)(=O)c1cccc(NC(=O)COC(=O)C2(c3ccccc3F)CCCC2)c1 | 28% (active) |
| COc1cc(NC(=O)CCS(=O)(=O)c2ccc3c(c2)oc(=O)n3C)cc(OC)c1 | 11.3% |
| CCCn1nc(C(=O)NNC(=O)CSCC(=O)Nc2cc(C)on2)c2ccccc2c1=O | -0.39% |

| Compound | inhibition |
| --- | --- |
| C=CCC[C@@H](Cc1ccc(F)cc1)C(=O)O[C@H](CNC(=O)[C@H](CC=C)CC(=O)N(CCO)Cc1ccccc1)c1ccccc1 | 45.3% (active) |
| COc1ccc(C(CNC(=O)c2cc(S(=O)(=O)Nc3cccc(C)c3)ccc2C)N2CCCC2)cc1 (stereo not given) | 6.83% |
| COC(=O)N(C)C[C@@H]1OCc2cnnn2CCCC(=O)N([C@@H](C)CO)C[C@@H]1C | -8.98% |
| CCOC(=O)c1c(Cc2ccc(Cl)cc2)c[nH]c1C | 19.5% |
| COc1ccccc1C(=O)NCC(=O)OCC(=O)NNC(=O)c1ccc(Br)cc1 | 3.18% |
| Cc1ccccc1C(=O)Nc1ccccc1Sc1ccccc1 | 10.7% |
| Cn1c(=O)c2c(nc(N/N=C/c3cccs3)n2Cc2ccc(Br)cc2)n(C)c1=O | -80.2% |
| CCCN(CC(=O)NC(=O)NC1CCCCC1)CC(=O)Nc1cc(Cl)ccc1Cl | 43.7% (active) |
| O=C(C[C@H]1C(=O)N(c2ccc(F)c(F)c2)C[C@@H]1Cc1ccccc1)Nc1ccccc1 | 26.5% (active) |
| CC(C)N(C(=O)[C@H]1C[C@H](CC(=O)NC(C)(C)C)C(=O)N2CCc3c([nH]c4ccc(Cl)cc34)[C@]12C)C(C)C | 15.5% |
| COC(=O)c1c(C)[nH]c(C(=O)/C=C/c2ccc(Cl)cc2)c1C | -38.4% |
| COc1ccc(CN(C)C(=O)CC(c2ccccc2)c2ccccc2)cc1 | 7.1% |
| COc1ccc(Cn2cc(CN3CCS(=O)(=O)N(Cc4ccc(-c5cccc(Cl)c5)cc4)C(C)C3=O)nn2)cc1 (stereo not given) | 18% |
| CC(=O)Nc1ccc(S(=O)(=O)Oc2ccc(Br)cc2C(=S)N2CCOCC2)cc1 | 13.5% |
| COc1ccc(C(N)c2csc(NC(=O)Nc3cccc(C(F)(F)F)c3)n2)cc1 (stereo not given) | 14.4% |
| Cc1ccc(Cn2nnc3c(=O)[nH]c(C4CCN(S(=O)(=O)/C=C/c5ccccc5)CC4)nc32)cc1 | 41.6% (active) |
| Cc1ccc(C)c(NC(=S)NNC(=S)Nc2ccc(C(C)C)cc2)c1 | 32.5% (active) |
| CC(C)(C)N1C(=O)[C@H]2[C@@H](c3ccc(Br)cc3)N3C(=O)N(c4cccc(Cl)c4)C(=O)[C@@]3(C)[C@H]2C1=O | 22.2% (active) |
| C#CCN(C[C@H]1[C@H](OC(=O)NC2CCCC2)[C@H](OC(=O)NC2CCCC2)C[C@H]2C(=O)N(c3ccccc3)C(=O)[C@@H]12)S(=O)(=O)c1ccc(C)cc1 | 19.1% |
| COc1cccc(/C=N/NC(=O)c2cccc([N+](=O)[O-])c2)c1OS(=O)(=O)c1ccc(C)cc1 | 27.1% (active) |
| Cn1nc(C(F)(F)F)c2cc(NC(=O)OCC(C)(C)C)sc21 | 13% |
| NS(=O)(=O)c1ccc(NC(=O)COC(=O)C2(c3ccc(F)cc3)CCCC2)cc1 | 24.3% (active) |
| COc1ccc(C(=O)C2CCCN(S(=O)(=O)c3cccc(C)c3)C2)c(C)c1 (stereo not given) | 11.7% |
| COc1ccc(C(=O)NN2C(=O)C3C(c4ccccc4)C=CC(c4ccccc4)C3C2=O)cc1 (stereo not given) | 25.6% (active) |
| COc1ccc(CC(N)c2csc(NC(=O)NC(c3ccccc3)c3ccccc3)n2)cc1 (stereo not given) | 5.76% |
| O=C(CSCc1ccc(Br)cc1)Nc1ccc(S(=O)(=O)N2CCCCCC2)cc1 | 23% (active) |
